Results taken from the M2OR odorant receptor database.
Positions count from the first letter of the chain named.

Assays:
Conditions in all cases: stereoisomer not certain
OR4L1 (Homo sapiens) = molecular target: T1, OR4L1 (Homo sapiens) (UniProt Q8NH43)
T1 sequence (whole entry): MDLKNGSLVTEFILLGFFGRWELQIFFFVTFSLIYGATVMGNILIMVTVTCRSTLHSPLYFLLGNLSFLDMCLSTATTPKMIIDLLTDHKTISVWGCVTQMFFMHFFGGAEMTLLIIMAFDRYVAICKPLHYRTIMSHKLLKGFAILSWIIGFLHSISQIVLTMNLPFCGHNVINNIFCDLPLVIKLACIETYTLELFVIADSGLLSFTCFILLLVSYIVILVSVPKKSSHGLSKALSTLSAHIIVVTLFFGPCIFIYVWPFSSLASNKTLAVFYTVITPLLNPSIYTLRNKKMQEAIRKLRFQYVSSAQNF
Outline: (§1)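 Each entry records the cell line, G-protein, co-transfected protein and tags used. Methods varied with the source, often transient luciferase assays in mammalian cell lines. A receptor–molecule pair is called responsive (active) if the original authors judged its signal statistically different from baseline and non-responsive (inactive) otherwise.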

OR4M1 (Homo sapiens) = molecular target: T2, OR4M1 (Homo sapiens) (UniProt Q8NGD0)
T2 sequence (whole entry): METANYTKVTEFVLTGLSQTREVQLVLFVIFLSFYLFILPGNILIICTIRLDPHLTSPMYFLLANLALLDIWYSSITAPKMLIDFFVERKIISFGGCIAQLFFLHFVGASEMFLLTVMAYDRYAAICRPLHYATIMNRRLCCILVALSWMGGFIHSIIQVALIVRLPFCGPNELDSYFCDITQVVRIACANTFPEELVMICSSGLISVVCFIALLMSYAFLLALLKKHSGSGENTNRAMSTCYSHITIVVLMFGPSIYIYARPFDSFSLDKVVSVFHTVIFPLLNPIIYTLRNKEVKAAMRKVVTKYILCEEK
Outline: as §1

OR4M2 (Homo sapiens) = molecular target: T3, OR4M2 (Homo sapiens) (UniProt Q8NGB6)
T3 sequence (whole entry): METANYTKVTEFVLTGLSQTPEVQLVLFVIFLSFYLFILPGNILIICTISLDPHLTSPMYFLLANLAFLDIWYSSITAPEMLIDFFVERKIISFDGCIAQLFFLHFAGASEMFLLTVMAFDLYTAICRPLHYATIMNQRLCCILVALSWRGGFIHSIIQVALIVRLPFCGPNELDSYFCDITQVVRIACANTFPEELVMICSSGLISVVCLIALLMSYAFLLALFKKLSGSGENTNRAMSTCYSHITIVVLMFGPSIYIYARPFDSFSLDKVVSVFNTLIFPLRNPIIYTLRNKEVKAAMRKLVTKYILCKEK
Outline: as §1

OR4M2B (Homo sapiens) = OR4M2B (Homo sapiens) (UniProt A0A0X1KG70)
Chain of OR4M2B (Homo sapiens) (A0A0X1KG70 whole entry): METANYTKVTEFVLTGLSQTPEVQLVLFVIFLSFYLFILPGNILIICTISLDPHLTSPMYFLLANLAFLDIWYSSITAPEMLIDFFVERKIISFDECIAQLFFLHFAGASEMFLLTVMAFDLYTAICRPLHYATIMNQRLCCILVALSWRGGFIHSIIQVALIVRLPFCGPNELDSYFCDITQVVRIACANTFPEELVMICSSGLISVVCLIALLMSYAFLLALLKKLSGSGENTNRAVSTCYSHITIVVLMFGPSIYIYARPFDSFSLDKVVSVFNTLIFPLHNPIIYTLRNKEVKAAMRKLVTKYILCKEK
Outline: as §1

OR4N2 (Homo sapiens) = molecular target: T4, OR4N2 (Homo sapiens) (UniProt Q8NGD1)
T4 sequence (whole entry): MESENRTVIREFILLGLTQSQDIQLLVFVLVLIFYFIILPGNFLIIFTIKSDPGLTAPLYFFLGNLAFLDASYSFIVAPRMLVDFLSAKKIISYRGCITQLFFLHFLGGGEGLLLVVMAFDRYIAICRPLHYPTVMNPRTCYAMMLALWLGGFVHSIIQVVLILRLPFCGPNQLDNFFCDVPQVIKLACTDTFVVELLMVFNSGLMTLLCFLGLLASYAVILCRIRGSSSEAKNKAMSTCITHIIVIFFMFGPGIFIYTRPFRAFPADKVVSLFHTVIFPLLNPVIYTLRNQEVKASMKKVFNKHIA
Outline: as §1

OR4N4 (Homo sapiens) = molecular target: T5, OR4N4 (Homo sapiens) (UniProt Q8N0Y3)
T5 sequence (whole entry): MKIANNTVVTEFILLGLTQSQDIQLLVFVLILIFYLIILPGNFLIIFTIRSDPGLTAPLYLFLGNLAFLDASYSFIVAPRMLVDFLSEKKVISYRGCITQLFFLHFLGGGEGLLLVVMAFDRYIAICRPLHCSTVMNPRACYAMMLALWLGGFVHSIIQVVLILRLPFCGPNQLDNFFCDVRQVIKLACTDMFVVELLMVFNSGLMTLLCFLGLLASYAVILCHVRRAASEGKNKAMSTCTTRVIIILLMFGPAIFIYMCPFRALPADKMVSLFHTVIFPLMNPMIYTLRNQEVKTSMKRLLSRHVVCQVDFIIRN
Outline: as §1

OR4N4C (Homo sapiens) = OR4N4C (Homo sapiens) (UniProt A0A096LPK9)
Chain of OR4N4C (Homo sapiens) (A0A096LPK9 whole entry): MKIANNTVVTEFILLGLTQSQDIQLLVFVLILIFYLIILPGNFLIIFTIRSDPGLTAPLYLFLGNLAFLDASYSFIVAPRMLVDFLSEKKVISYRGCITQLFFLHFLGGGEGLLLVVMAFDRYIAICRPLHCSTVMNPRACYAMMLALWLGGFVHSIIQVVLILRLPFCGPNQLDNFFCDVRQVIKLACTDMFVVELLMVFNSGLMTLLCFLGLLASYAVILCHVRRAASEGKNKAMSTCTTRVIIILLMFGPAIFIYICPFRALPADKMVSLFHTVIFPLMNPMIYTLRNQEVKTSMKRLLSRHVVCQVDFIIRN
Outline: as §1

OR4N5 (Homo sapiens) = molecular target: T6, OR4N5 (Homo sapiens) (UniProt Q8IXE1)
T6 sequence (whole entry): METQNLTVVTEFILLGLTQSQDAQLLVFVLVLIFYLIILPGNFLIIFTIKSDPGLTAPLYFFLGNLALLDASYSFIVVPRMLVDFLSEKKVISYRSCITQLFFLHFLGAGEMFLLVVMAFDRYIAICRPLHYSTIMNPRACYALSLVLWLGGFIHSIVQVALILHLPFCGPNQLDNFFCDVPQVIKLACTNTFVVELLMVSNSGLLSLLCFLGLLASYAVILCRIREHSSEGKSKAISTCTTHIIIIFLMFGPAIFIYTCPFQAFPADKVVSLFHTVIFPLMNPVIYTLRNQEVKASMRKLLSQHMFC
Outline: as §1

OR4P4 (Homo sapiens) = molecular target: T7, OR4P4 (Homo sapiens) (UniProt Q8NGL7)
T7 sequence (whole entry): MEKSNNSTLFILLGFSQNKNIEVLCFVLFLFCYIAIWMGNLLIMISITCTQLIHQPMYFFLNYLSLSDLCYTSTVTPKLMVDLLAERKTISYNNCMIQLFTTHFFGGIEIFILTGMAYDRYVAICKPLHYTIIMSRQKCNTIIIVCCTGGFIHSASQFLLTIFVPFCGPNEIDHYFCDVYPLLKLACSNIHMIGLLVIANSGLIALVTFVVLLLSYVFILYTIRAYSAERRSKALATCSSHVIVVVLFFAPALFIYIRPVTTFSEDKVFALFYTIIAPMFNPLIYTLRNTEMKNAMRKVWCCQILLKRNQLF
Outline: as §1

OR4Q2 (Homo sapiens) = OR4Q2 (Homo sapiens) (UniProt P0C623)
Chain of OR4Q2 (Homo sapiens) (P0C623 as listed by the source): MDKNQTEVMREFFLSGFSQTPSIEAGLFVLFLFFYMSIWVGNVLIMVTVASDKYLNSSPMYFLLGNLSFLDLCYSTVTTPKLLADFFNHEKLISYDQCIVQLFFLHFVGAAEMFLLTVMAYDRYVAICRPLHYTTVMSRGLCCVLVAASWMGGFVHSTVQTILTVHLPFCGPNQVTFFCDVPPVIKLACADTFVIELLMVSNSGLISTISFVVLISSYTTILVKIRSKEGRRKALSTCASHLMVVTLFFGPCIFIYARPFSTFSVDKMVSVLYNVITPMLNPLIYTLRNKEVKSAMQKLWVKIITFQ
Outline: as §1

OR4Q3 (Homo sapiens) = molecular target: T8, OR4Q3 (Homo sapiens) (UniProt Q8NH05)
T8 sequence (whole entry): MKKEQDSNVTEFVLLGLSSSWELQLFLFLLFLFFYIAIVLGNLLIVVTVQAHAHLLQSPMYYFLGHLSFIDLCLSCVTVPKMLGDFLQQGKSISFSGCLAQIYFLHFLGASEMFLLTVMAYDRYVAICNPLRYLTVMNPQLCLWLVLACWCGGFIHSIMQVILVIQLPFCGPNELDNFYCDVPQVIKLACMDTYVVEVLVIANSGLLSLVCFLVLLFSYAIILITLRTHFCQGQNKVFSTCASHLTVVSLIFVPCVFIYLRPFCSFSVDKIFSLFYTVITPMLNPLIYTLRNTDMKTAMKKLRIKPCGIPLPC
Outline: as §1

OR4S1 (Homo sapiens) = molecular target: T9, OR4S1 (Homo sapiens) (UniProt Q8NGB4)
T9 sequence (whole entry): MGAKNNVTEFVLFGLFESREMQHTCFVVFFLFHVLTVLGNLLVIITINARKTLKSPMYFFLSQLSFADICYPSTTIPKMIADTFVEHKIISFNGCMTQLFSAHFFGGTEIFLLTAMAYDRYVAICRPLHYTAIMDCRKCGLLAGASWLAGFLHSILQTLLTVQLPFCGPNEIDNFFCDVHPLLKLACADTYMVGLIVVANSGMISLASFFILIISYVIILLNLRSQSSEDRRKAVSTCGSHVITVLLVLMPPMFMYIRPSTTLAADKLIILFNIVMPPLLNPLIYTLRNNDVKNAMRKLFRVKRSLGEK
Outline: as §1

OR4KH = test system: T10, OR4KH
T10 sequence (whole entry): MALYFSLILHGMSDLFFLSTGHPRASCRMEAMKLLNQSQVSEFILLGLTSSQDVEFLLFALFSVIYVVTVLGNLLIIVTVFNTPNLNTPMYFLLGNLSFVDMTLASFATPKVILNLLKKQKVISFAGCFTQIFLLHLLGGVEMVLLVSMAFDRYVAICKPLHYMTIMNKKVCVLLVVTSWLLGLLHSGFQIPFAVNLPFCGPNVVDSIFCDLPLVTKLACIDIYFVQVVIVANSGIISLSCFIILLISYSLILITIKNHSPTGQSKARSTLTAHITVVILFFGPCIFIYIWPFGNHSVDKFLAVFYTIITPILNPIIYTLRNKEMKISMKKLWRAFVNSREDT
Outline: as §1

OR4L1 = test system: T11, OR4L1
T11 sequence (whole entry): T1 sequence (whole entry) with R52S
Outline: as §1

OR4M1 H277N V279L L284H = test system: T12, OR4M1 H277N V279L L284H
T12 sequence (whole entry): T2 sequence (whole entry) with H277N, V279L, L284H
Outline: as §1

OR4N2 A57V I76T = test system: T13, OR4N2 A57V I76T
T13 sequence (whole entry): T4 sequence (whole entry) with A57V, I76T
Outline: as §1

OR4N2 R260C F279L R290H = test system: T14, OR4N2 R260C F279L R290H
T14 sequence (whole entry): T4 sequence (whole entry) with R260C, F279L, R290H
Outline: as §1

OR4N2 = test system: T15, OR4N2
T15 sequence (whole entry): T4 sequence (whole entry) with I76T
Outline: as §1

OR4Q3 T135A = test system: T16, OR4Q3 T135A
T16 sequence (whole entry): T8 sequence (whole entry) with T135A
Outline: as §1

Measured: odorant receptor agonist call

CC(=O)c1c(C)c([N+](=O)[O-])c(C(C)(C)C)c([N+](=O)[O-])c1C
inactive: OR4L1 (Homo sapiens) | OR4M1 (Homo sapiens) | OR4M2 (Homo sapiens) | OR4M2B (Homo sapiens) | OR4N2 (Homo sapiens) | OR4N4 (Homo sapiens) | OR4N4C (Homo sapiens) | OR4N5 (Homo sapiens) | OR4P4 (Homo sapiens) | OR4Q2 (Homo sapiens) | OR4Q3 (Homo sapiens) | OR4S1 (Homo sapiens)

CCCCCC(=O)C(C)C(C)=O (configuration not stated)
inactive: OR4L1 (Homo sapiens) | OR4M1 (Homo sapiens) | OR4M2 (Homo sapiens) | OR4N2 (Homo sapiens) | OR4N4 (Homo sapiens) | OR4N5 (Homo sapiens) | OR4P4 (Homo sapiens) | OR4Q3 (Homo sapiens) | OR4S1 (Homo sapiens)

CC1=C(O)C(=O)OC1C (configuration not stated)
inactive: OR4KH | OR4L1 (Homo sapiens) | OR4L1 | OR4M1 (Homo sapiens) | OR4M1 H277N V279L L284H | OR4M2 (Homo sapiens) | OR4N2 (Homo sapiens) | OR4N2 A57V I76T | OR4N2 R260C F279L R290H | OR4N2 | OR4N4 (Homo sapiens) | OR4N5 (Homo sapiens) | OR4P4 (Homo sapiens) | OR4Q3 (Homo sapiens) | OR4Q3 T135A | OR4S1 (Homo sapiens)

CC1=NC(C)C(C)S1 (configuration not stated)
inactive: OR4KH | OR4L1 (Homo sapiens) | OR4L1 | OR4M1 (Homo sapiens) | OR4M1 H277N V279L L284H | OR4M2 (Homo sapiens) | OR4N2 (Homo sapiens) | OR4N2 A57V I76T | OR4N2 R260C F279L R290H | OR4N2 | OR4N4 (Homo sapiens) | OR4N5 (Homo sapiens) | OR4P4 (Homo sapiens) | OR4Q3 (Homo sapiens) | OR4Q3 T135A | OR4S1 (Homo sapiens)

CCCC(S)CCOC(C)=O (configuration not stated)
inactive: OR4KH | OR4L1 (Homo sapiens) | OR4L1 | OR4M1 (Homo sapiens) | OR4M1 H277N V279L L284H | OR4M2 (Homo sapiens) | OR4N2 (Homo sapiens) | OR4N2 A57V I76T | OR4N2 R260C F279L R290H | OR4N2 | OR4N4 (Homo sapiens) | OR4N5 (Homo sapiens) | OR4P4 (Homo sapiens) | OR4Q3 (Homo sapiens) | OR4Q3 T135A | OR4S1 (Homo sapiens)

CC1CCCCCCCCCCCCC(=O)C1 (configuration not stated)
inactive: OR4L1 (Homo sapiens) | OR4M1 (Homo sapiens) | OR4M2 (Homo sapiens) | OR4M2B (Homo sapiens) | OR4N2 (Homo sapiens) | OR4N4 (Homo sapiens) | OR4N4C (Homo sapiens) | OR4N5 (Homo sapiens) | OR4P4 (Homo sapiens) | OR4Q2 (Homo sapiens) | OR4Q3 (Homo sapiens) | OR4S1 (Homo sapiens)

CC1=C(O)C(=O)C(C)O1 (configuration not stated)
inactive: OR4KH | OR4L1 (Homo sapiens) | OR4L1 | OR4M1 (Homo sapiens) | OR4M1 H277N V279L L284H | OR4M2 (Homo sapiens) | OR4N2 (Homo sapiens) | OR4N2 A57V I76T | OR4N2 R260C F279L R290H | OR4N2 | OR4N4 (Homo sapiens) | OR4N5 (Homo sapiens) | OR4P4 (Homo sapiens) | OR4Q3 (Homo sapiens) | OR4Q3 T135A | OR4S1 (Homo sapiens)
